One compound from ChEMBL document CHEMBL4433213, “Investigation on 2',3'-O-Substituted ATP Derivatives and Analogs as Novel P2X3 Receptor Antagonists” (ACS Med Chem Lett, 2019) can be followed below.

The target in the assay is T1, P2X purinoceptor 3 (Mus musculus) (UniProt Q3UR32).
T1 sequence (whole entry): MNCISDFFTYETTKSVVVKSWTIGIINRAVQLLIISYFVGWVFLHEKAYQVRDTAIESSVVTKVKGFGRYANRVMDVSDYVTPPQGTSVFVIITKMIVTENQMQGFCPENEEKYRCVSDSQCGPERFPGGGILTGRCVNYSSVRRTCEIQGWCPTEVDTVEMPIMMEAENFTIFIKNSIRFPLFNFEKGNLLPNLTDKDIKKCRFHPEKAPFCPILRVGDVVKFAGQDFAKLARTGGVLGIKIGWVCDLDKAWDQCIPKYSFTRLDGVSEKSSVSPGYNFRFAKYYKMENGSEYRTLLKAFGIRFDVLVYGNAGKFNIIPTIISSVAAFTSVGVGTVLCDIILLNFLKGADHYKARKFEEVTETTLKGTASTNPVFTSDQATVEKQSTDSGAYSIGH
The assay is described as follows: Antagonist activity at P2X3R in mouse TG sensory neurons assessed as inhibition of P2X3R agonist alpha,beta-meATP-induced current at 1 uM at -65 mV holding potential by whole cell voltage clamp method relative to control. The gist of the method: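 Mouse trigeminal sensory neurons were recorded by whole-cell patch clamp. Test compound (0.001–10 μM) was applied before 10 μM α,β-meATP, and inhibition of the agonist-evoked P2X3 current was measured. IC50 was taken from concentration–inhibition curves. N = 5–6 cells.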

Structures are written as SMILES.

For the compound `Nc1ncnc2c1ncn2[C@@H]1O[C@H](COP(=O)(O)OP(=O)(O)OP(=O)(O)O)[C@H]2OCO[C@H]21`, the inhibition came out at 25%.
